In brackets after ≈: the same amount, converted by molar mass. Activity calls are given as the source filed them. The rule behind the calls is not given here.
How the values were obtained:
[1] = target: Trypanothione reductase (Trypanosoma cruzi) (UniProt P28593); test: Inhibition of Trypanosoma cruzi trypanothione reductase assessed as reduction in NADPH consumption at 5 uM using 40 uM trypanothione disulfide as substrate by spectrophotometric method relative to control
Procedure, shortened: (§1)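 Recombinant TcTR (5–10 mU) at 25 °C in 40 mM HEPES, 1 mM EDTA, pH 7.5, 100 μM NADPH, 5% DMSO; started with trypanothione disulfide; NADPH consumption read at 340 nm; percentage inhibition calculated.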

786-0 = test: Cytotoxicity against human 786-O cells assessed as mitochondrial viability at 10 uM by CMXRos staining based high-content imaging analysis relative to control; format: cell-based; conditions: 786-0, 10 µM
Procedure, shortened: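 786-O cells kept in RPMI-1640 with 2 mM glutamine, 10% FCS, streptomycin and penicillin G; mitochondria of live cells stained with MitoTracker Red CMXRos and imaged by high-content imaging.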

CYP2C19 = CYP2C19 (Homo sapiens, UniProt P33261); test: Inhibition of human CYP2C19 at 10 uM by P450-Glo assay relative to control; format: ADME
Sequence of CYP2C19 (P33261 whole entry): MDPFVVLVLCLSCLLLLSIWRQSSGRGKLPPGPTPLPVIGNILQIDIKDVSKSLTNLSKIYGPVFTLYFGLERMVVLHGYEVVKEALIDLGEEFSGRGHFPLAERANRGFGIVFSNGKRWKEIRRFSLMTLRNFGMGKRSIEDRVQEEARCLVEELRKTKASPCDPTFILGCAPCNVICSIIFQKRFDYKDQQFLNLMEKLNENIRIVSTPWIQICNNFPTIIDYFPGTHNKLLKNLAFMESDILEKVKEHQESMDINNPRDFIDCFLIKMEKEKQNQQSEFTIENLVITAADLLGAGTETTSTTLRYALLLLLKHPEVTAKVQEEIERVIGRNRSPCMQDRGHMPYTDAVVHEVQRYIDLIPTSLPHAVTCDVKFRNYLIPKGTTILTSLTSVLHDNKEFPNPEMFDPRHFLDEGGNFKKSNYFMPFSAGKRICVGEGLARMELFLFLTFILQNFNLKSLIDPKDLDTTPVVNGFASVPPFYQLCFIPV
Procedure, shortened: (§2)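 P450-Glo luminescent platform: CYP action on each substrate generates light; decreased light taken as inhibition.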

CYP1A2 = target: T1, CYP1A2 (Homo sapiens, UniProt P05177); test: Inhibition of human CYP1A2 at 10 uM by P450-Glo assay relative to control; format: ADME; procedure, shortened: as §2
T1 sequence (P05177 whole entry): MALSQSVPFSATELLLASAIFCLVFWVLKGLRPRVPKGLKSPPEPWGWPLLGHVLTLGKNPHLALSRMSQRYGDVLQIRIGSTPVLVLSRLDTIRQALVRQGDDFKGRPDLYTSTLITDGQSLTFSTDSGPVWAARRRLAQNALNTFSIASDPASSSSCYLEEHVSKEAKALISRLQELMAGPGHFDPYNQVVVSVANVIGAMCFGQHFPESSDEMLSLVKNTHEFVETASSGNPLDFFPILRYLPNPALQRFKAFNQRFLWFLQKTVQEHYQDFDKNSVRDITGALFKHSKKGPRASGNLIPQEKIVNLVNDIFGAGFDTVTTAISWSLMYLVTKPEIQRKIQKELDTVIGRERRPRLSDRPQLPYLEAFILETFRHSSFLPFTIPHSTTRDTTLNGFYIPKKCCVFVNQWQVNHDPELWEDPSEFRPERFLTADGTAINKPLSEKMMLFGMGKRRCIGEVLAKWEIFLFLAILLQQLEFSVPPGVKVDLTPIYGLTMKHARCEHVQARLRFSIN

[2] = Solubility in pH 7.4 Hanks simulated body fluid after overnight incubation by nephelometry; format: physicochemical
[3] = Cytotoxicity against human A549 cells assessed as cell growth at 10 uM by CellTiter-Glo assay relative to control; format: cell-based; conditions: read-out: Activity
Procedure, shortened: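 A549 cells; cellular ATP measured by CellTiter-Glo luminescence as a proxy for cell number; paclitaxel 10 μM as positive control.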

[4] = target: T2, Pteridine reductase 1 (Leishmania major) (UniProt Q01782); test: Inhibition of Leishmania major pteridine reductase 1 assessed as reduction in conversion of dihydrobiopterin to tetrahydrobiopterin at 25 uM up to 50 mins in presence of NADPH by cytochrome c reduction coupled photometric assay relative to control
T2 sequence (whole entry): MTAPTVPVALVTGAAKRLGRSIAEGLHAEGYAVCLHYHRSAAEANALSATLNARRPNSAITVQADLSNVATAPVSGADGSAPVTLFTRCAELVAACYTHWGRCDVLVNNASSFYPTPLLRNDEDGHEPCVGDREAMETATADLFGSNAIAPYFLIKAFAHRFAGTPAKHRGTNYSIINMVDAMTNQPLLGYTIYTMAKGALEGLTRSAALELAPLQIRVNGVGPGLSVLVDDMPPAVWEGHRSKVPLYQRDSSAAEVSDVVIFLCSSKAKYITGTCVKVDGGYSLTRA

[5] = Solubility in PBS after overnight incubation by nephelometry; format: physicochemical
[6] = target: Trypanothione reductase (Trypanosoma cruzi) (UniProt P28593); test: Inhibition of Trypanosoma cruzi trypanothione reductase assessed as reduction in NADPH consumption at 5 uM using 100 uM trypanothione disulfide as substrate by spectrophotometric method relative to control; procedure, shortened: as §1
CYP2D6 = CYP2D6 (Homo sapiens, UniProt P10635); test: Inhibition of human CYP2D6 at 10 uM by P450-Glo assay relative to control; format: ADME; procedure, shortened: as §2
Sequence of CYP2D6 (P10635 whole entry): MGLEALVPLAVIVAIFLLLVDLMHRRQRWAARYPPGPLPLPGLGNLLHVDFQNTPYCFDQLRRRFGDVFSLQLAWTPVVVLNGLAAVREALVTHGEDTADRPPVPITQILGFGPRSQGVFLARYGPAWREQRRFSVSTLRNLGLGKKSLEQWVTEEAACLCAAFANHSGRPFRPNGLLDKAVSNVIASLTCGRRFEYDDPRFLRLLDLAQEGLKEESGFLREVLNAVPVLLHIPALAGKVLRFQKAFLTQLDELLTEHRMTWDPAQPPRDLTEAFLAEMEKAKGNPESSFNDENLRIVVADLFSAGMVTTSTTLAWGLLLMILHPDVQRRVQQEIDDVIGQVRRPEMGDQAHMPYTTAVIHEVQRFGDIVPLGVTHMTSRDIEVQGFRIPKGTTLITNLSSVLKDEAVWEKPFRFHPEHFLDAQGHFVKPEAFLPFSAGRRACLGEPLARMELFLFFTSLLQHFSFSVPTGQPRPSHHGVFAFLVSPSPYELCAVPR

CYP2C9 = CYP2C9 (Homo sapiens, UniProt P11712); test: Inhibition of human CYP2C9 at 10 uM by P450-Glo assay relative to control; format: ADME; procedure, shortened: as §2
Sequence of CYP2C9 (P11712 whole entry): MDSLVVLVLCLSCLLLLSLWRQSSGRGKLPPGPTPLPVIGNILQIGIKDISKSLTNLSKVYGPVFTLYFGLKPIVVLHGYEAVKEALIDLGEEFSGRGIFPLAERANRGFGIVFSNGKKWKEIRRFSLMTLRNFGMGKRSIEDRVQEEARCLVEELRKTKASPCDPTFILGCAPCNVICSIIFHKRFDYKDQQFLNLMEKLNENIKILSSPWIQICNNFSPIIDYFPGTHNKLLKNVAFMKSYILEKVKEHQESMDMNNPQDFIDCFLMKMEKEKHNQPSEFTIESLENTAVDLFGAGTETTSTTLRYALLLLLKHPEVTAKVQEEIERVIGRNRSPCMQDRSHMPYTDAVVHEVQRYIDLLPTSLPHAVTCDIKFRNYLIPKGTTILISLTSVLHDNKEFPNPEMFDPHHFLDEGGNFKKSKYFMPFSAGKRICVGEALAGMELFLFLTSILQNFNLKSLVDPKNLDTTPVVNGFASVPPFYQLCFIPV

hERG (KCNH2) = hERG (KCNH2) (Homo sapiens, UniProt Q12809); test: Inhibition of Tracer Red binding to human ERG expressed in membranes at 10 uM by fluorescence polarization assay relative to control; conditions: membranes expressing human ERG, probe Tracer Red
Sequence of hERG (KCNH2) (Q12809 whole entry): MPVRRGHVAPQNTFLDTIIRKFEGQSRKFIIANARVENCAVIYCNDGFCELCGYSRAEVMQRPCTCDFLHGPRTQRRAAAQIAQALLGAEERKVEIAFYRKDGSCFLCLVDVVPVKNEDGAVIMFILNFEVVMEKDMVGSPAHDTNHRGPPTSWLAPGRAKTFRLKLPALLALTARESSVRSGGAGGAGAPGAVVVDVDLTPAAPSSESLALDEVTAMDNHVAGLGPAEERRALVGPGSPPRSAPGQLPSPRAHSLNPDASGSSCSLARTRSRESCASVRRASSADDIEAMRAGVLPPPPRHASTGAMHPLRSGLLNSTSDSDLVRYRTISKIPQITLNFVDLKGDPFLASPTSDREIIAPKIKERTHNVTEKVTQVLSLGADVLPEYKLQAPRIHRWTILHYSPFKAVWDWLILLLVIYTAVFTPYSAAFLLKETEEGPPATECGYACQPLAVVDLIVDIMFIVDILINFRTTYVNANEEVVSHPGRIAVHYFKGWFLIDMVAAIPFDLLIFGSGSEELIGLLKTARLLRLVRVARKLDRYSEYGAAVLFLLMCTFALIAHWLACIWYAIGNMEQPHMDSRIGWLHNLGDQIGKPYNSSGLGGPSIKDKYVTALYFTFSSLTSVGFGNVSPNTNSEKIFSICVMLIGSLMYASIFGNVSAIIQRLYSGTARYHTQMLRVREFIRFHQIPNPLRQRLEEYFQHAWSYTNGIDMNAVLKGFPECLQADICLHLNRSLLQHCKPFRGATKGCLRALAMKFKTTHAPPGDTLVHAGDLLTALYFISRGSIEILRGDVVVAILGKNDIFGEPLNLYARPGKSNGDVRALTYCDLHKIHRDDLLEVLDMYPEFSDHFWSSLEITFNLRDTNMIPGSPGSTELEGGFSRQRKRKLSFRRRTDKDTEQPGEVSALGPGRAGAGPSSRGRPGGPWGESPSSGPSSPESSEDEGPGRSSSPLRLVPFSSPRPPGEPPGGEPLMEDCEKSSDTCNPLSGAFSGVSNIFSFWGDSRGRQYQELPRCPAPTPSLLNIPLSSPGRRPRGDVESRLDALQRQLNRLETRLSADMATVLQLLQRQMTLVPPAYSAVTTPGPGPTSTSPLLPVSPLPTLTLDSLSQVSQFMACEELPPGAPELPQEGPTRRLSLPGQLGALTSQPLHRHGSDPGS
Procedure, shortened: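 Fluorescence polarization displacement of a high-affinity red fluorescent tracer from hERG channel–containing membrane fraction.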

CYP3A4 = CYP3A4 (Homo sapiens, UniProt P08684); test: Inhibition of human CYP3A4 at 10 uM by P450-Glo assay relative to control; format: ADME; procedure, shortened: as §2
Sequence of CYP3A4 (P08684 whole entry): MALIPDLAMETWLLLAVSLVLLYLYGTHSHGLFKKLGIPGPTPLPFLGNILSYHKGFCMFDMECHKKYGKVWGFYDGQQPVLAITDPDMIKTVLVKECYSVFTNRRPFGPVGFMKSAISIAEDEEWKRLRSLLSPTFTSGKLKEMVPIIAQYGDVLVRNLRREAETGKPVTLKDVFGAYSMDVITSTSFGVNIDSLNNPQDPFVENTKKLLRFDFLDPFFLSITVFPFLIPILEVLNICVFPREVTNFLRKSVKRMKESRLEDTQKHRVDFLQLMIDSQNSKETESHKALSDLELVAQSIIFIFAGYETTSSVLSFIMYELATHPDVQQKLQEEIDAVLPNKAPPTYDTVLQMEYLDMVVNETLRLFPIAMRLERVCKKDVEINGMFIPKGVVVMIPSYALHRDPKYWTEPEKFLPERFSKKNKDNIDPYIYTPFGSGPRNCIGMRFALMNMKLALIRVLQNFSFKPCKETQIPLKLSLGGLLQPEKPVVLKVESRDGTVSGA

[7] = target: T3, Pteridine reductase, putative (Trypanosoma brucei) (UniProt Q581W1); test: Inhibition of Trypanosoma brucei pteridine reductase 1 assessed as reduction in conversion of dihydrobiopterin to tetrahydrobiopterin at 25 uM up to 50 mins in presence of NADPH by cytochrome c reduction coupled photometric assay relative to control
T3 sequence (whole entry): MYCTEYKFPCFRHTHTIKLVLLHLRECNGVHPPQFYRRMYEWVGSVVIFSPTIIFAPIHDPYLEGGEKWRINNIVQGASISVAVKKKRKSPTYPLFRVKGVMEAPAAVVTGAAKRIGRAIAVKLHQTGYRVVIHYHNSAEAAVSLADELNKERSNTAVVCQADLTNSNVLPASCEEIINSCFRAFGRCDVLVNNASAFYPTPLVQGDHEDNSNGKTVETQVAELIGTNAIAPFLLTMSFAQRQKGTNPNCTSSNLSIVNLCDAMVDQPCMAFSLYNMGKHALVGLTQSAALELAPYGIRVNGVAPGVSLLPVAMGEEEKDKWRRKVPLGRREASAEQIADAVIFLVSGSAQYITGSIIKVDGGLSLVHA

[8] = target: Trypanothione reductase (Trypanosoma cruzi) (UniProt P28593); test: Inhibition of Trypanosoma cruzi trypanothione reductase assessed as reduction in NADPH consumption at 2.5 uM using 40 uM trypanothione disulfide as substrate by spectrophotometric method relative to control; procedure, shortened: as §1
[9] = target: T2, Pteridine reductase 1 (Leishmania major); test: Inhibition of Leishmania major pteridine reductase 1 assessed as reduction in conversion of dihydrobiopterin to tetrahydrobiopterin at 10 uM up to 50 mins in presence of NADPH by cytochrome c reduction coupled photometric assay relative to control
[10] = target: Trypanothione reductase (Trypanosoma cruzi) (UniProt P28593); test: Inhibition of Trypanosoma cruzi trypanothione reductase assessed as reduction in NADPH consumption at 2.5 uM using 100 uM trypanothione disulfide as substrate by spectrophotometric method relative to control; procedure, shortened: as §1
Trypanosoma brucei = test: Inhibition of Trypanosoma brucei glyceraldehyde-3-phosphate dehydrogenase at 10 uM using GAP as substrate in presence of NAD+ by spectrophotometric method relative to control
Procedure, shortened: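 Recombinant TbGAPDH (200–300 μg protein) in 10 mM triethanolamine, 1.7 mM NaHCO3, 100 mM KCl, 5 mM MgSO4, 1 mM EDTA, pH 7.6, 25 °C, with 400 μM NAD+, 500 μM KH2PO4, 300 μM GAP; NAD+ reduction followed at 340 nm; inhibitors from DMSO stocks; triplicate; reported as percentage activity.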

[11] = target: Trypanothione reductase (Trypanosoma cruzi) (UniProt P28593); test: Inhibition of Trypanosoma cruzi trypanothione reductase assessed as reduction in NADPH consumption at 10 uM using 40 uM trypanothione disulfide as substrate by spectrophotometric method; procedure, shortened: as §1
[12] = target: Trypanothione reductase (Trypanosoma cruzi) (UniProt P28593); test: Inhibition of Trypanosoma cruzi trypanothione reductase assessed as reduction in NADPH consumption at 10 uM using 100 uM trypanothione disulfide as substrate by spectrophotometric method; procedure, shortened: as §1
[13] = tested on: Trypanosoma brucei brucei; test: Growth inhibition of Trypanosoma brucei brucei Lister 427 bloodstream forms at 5 uM by SYBR Green based assay relative to control; format: functional; conditions: read-out: GI
Trypanothione reductase = Trypanothione reductase (Trypanosoma cruzi, UniProt P28593); test: Inhibition of Trypanosoma cruzi trypanothione reductase assessed as reduction in NADPH consumption using varying levels of trypanothione disulfide as substrate by Lineweaver-Burk plot analysis
Sequence of Trypanothione reductase (P28593 whole entry): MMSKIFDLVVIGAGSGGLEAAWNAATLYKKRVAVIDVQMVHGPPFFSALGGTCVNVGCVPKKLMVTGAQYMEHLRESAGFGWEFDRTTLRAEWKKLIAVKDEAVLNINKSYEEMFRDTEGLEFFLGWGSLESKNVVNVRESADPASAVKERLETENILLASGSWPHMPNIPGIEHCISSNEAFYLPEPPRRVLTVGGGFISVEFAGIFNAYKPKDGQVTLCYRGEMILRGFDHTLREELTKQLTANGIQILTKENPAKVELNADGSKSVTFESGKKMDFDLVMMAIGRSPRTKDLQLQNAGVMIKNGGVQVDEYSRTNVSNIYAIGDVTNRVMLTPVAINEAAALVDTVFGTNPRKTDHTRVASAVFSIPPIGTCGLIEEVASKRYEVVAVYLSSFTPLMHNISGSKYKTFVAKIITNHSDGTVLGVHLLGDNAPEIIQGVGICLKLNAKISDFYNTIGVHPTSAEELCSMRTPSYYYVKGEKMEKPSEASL
Procedure, shortened: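 Recombinant T. cruzi TR (5-10 mU) at 25 °C in 40 mM HEPES, 1 mM EDTA, pH 7.5, with 100 μM NADPH and 5% DMSO. Reaction started with TS2 and NADPH consumption followed at 340 nm. TS2 varied at 20, 40, 60, 100 and 200 μM without inhibitor and at two fixed inhibitor concentrations. Inhibition type read from Lineweaver-Burk plots. Ki fitted from direct plot by non-linear least squares. Inhibitor assays run at least in duplicate.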

[14] = target: T3, Pteridine reductase, putative (Trypanosoma brucei); test: Inhibition of Trypanosoma brucei pteridine reductase 1 assessed as reduction in conversion of dihydrobiopterin to tetrahydrobiopterin at 10 uM up to 50 mins in presence of NADPH by cytochrome c reduction coupled photometric assay relative to control

Sequence of Trypanothione reductase (Trypanosoma cruzi) (P28593 whole entry, looked up): as the sequence (P28593 whole entry) above

Row | SMILES | Activity (786-0) [%] | inhibition at 10 µM (CYP2C19) [%] | inhibition at 10 µM (CYP1A2) [%] | solubility kinetic [2] [µM] | viability at 10 µM [3] [%] | solubility kinetic [5] [µM] | inhibition at 10 µM (CYP2D6) [%] | inhibition at 10 µM (CYP2C9) [%] | inhibition at 10 µM (hERG (KCNH2)) [%] | inhibition at 10 µM (CYP3A4) [%] | inhibition [9] [%] | inhibition (Trypanosoma brucei) | inhibition [11] [%] | inhibition [12] [%] | also measured
1 | O=C1c2ccccc2C(=O)c2c1oc1c2c(=O)oc2ccccc21 | 89.15 | 46.1 | 48.2 | 70 (≈ 22.1 µg/mL) | 146 | 70 (≈ 22.1 µg/mL) | 71 | 32.4 | -20.3 | 14.8 |  |  |  |  | inhibition [1]: 19.1%; inhibition [4]: -0.4%; inhibition [6]: 18%; inhibition [7]: -6.44%
2 | O=C1c2cccc(O)c2C(=O)c2c1oc1c2c(=O)oc2ccccc21 | 85.82 | 83.8 | 40.8 | 35 (≈ 11.6 µg/mL) | 167 | 14 (≈ 4.65 µg/mL) | 95.2 | 44.6 | 19.5 | 9.44 | -5.5 |  |  |  | inhibition [8]: 42.9%; inhibition [10]: 11.6%
3 | CC(=O)Oc1cccc2c1C(=O)c1c(oc3c1c(=O)oc1ccccc13)C2=O | 98.86 | 103 | 94.6 | 35 (≈ 13.1 µg/mL) | 157 | 35 (≈ 13.1 µg/mL) | 106 | 92.5 | 4.02 | 88.2 |  | inactive | 37.2 | 37 | 
4 | CC(=O)Oc1cccc2c1C(=O)c1oc3c(c1C2=O)c(=O)oc1ccccc13 | 90.52 | 109 | 93.5 | 35 (≈ 13.1 µg/mL) | 183 | 35 (≈ 13.1 µg/mL) | 108 | 99.2 | 86.8 | 88.7 |  | inactive |  |  | inhibition [1]: 41%; inhibition [6]: 35.2%; inhibition of growth at 5 µM [13]: 38%
5 | c1cc2cc(-c3ccc(C4(N5CCCC5)CCCCC4)s3)ccc2[nH]1 |  |  |  |  |  |  |  |  |  |  |  |  |  |  | Ki (Trypanothione reductase): 4 µM
6 | O=C1C=C(Oc2ccccc2)C(=O)c2ccccc21 |  |  |  |  |  |  |  |  |  |  |  | Active | 23 | 29 | 
7 | COc1cccc2c1C(=O)c1c(oc3c1c(=O)oc1ccccc13)C2=O | 96.22 | 71 | 87.2 | 35 (≈ 12.1 µg/mL) | 130 | 70 (≈ 24.2 µg/mL) | 101 | 61.6 | -58 | 22.1 | 2.98 | 88% | 20.6 | 8.1 | inhibition of growth at 5 µM [13]: 29%; inhibition [14]: -6.79%
8 | O=C1c2cc3ccccc3cc2C(=O)c2c1oc1c2c(=O)oc2ccccc21 | 89.59 | 35.7 | 38.5 | 70 (≈ 25.6 µg/mL) | 140 | 35 (≈ 12.8 µg/mL) | 55 | 42.4 | 9.77 | 7.93 | 5.16 | inactive | 2.1 | 7.9 | inhibition [14]: 6.11%

— ChEMBL document CHEMBL4130494, “Crassiflorone derivatives that inhibit Trypanosoma brucei glyceraldehyde-3-phosphate dehydrogenase (TbGAPDH) and Trypanosoma cruzi trypanothione reductase (TcTR) and display trypanocidal activity” (Eur J Med Chem, 2017)
